{
  "source": "ChEMBL document CHEMBL1212805",
  "about": "“Evaluation of WLBU2 peptide and 3-O-octyl-sn-glycerol lipid as active ingredients for a topical microbicide formulation targeting Chlamydia trachomatis” (Antimicrob Agents Chemother, 2010)",
  "key": {"Chlamydia trachomatis [1]": {"tested_on": "Chlamydia trachomatis", "experiment": "Antibacterial activity against Chlamydia trachomatis serovar E after 5 mins by MCC assay in presence of simulated seminal fluid", "type": "functional", "how_it_was_run": "(§1)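 C. trachomatis serovar EBs (5 × 10⁶ IFU/ml) diluted in 100% VFS (zinc-free for SFS), 100% SFS or 10% HSA, mixed 1:1 with five 4-fold SPG dilutions (final 60 μM/30 mM top; 50% VFS, 50% SFS, 5% HSA). After 5 or 120 min, diluted 1:40, inoculated onto McCoy monolayers. Inclusions stained with anti-LPS/FITC after 36–48 h. Inhibition versus no-drug control in the same fluid; MCC is complete inhibition.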"}, "Chlamydia trachomatis [2]": {"tested_on": "Chlamydia trachomatis", "experiment": "Antibacterial activity against Chlamydia trachomatis serovar E after 5 mins by MCC assay in presence of simulated vaginal fluid", "type": "functional", "how_it_was_run": "as §1"}, "Chlamydia trachomatis [3]": {"tested_on": "Chlamydia trachomatis", "experiment": "Antibacterial activity against Chlamydia trachomatis serovar L2 after 120 mins by MCC assay in presence of simulated seminal fluid", "type": "functional", "settings": "serovar L2, 2 h", "how_it_was_run": "as §1"}, "Chlamydia trachomatis [4]": {"tested_on": "Chlamydia trachomatis", "experiment": "Antibacterial activity against Chlamydia trachomatis serovar D at 1.88 mM at pH 5.5 after 5 mins by MCC assay in presence of sucrose- phosphate-glutamate buffer", "type": "functional, organism-based", "settings": "in the assay text read “after 120 mins” for “after 5 mins”", "how_it_was_run": "(§2)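 Compounds and EBs were each diluted in SPG at pH 4, 5.5, 7 or 8 and mixed 1:1, so exposure pH was constant. Five 4-fold dilutions were used (top 60 μM peptide, 30 mM lipid). After 5 or 120 min, the mix was diluted 1:40 in pH 7.5 SPG and plated on McCoy cells. Inclusion counts were compared with a no-drug control at the same pH and time.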"}, "Chlamydia trachomatis [5]": {"tested_on": "Chlamydia trachomatis", "experiment": "Antibacterial activity against Chlamydia trachomatis serovar L2 after 5 mins by MCC assay in presence of simulated human serum albumin", "type": "functional", "settings": "serovar L2, 5 min", "how_it_was_run": "as §1"}, "Chlamydia trachomatis [6]": {"tested_on": "Chlamydia trachomatis", "experiment": "Antibacterial activity against Chlamydia trachomatis serovar E after 5 mins by MCC assay in presence of simulated human serum albumin", "type": "functional", "how_it_was_run": "as §1"}, "Chlamydia trachomatis [7]": {"tested_on": "Chlamydia trachomatis", "experiment": "Antibacterial activity against Chlamydia trachomatis serovar D after 5 mins by MCC assay in presence of simulated seminal fluid", "type": "functional", "how_it_was_run": "as §1"}, "Chlamydia trachomatis [8]": {"tested_on": "Chlamydia trachomatis", "experiment": "Antibacterial activity against Chlamydia trachomatis serovar E assessed as change in MCC at pH 4 to 8 after 5 mins by MCC assay in presence of sucrose- phosphate-glutamate buffer", "type": "functional, organism-based", "how_it_was_run": "as §2"}, "Chlamydia trachomatis [9]": {"tested_on": "Chlamydia trachomatis", "experiment": "Antibacterial activity against Chlamydia trachomatis serovar D assessed as change in MCC at pH 4 to 8 after 5 mins by MCC assay in presence of sucrose- phosphate-glutamate buffer", "type": "functional, organism-based", "how_it_was_run": "as §2"}, "Chlamydia trachomatis [10]": {"tested_on": "Chlamydia trachomatis", "experiment": "Antibacterial activity against Chlamydia trachomatis serovar L2 at => 6.25 mM after 5 mins relative to control", "type": "functional"}, "Chlamydia trachomatis [11]": {"tested_on": "Chlamydia trachomatis", "experiment": "Antibacterial activity against Chlamydia trachomatis serovar L2 after 120 mins by MCC assay in presence of simulated human serum albumin", "type": "functional", "settings": "serovar L2, 2 h", "how_it_was_run": "as §1"}, "Chlamydia trachomatis [12]": {"tested_on": "Chlamydia trachomatis", "experiment": "Antibacterial activity against Chlamydia trachomatis serovar D after 5 mins by MCC assay in presence of simulated human serum albumin", "type": "functional", "how_it_was_run": "as §1"}, "Chlamydia trachomatis [13]": {"tested_on": "Chlamydia trachomatis", "experiment": "Antibacterial activity against Chlamydia trachomatis serovar D after 120 mins by MCC assay in presence of simulated human serum albumin", "type": "functional", "settings": "2 h", "how_it_was_run": "as §1"}, "[14]": {"experiment": "Cytotoxicity against mouse McCoy cells after 48 hrs at =<30 uM by MCC assay", "type": "cell-based", "how_it_was_run": "(§3)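 Cytotoxicity was tested by running the MCC procedure without inoculum: compound diluted in half with SPG, then diluted 1:40 onto McCoy monolayers and incubated 48 h at 37°C. Read-out by Alamar Blue, MTT and LDH kits. SPG served as negative control and Triton X-100 as positive control. Nontoxic was defined as <10% toxicity in all methods.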"}, "Chlamydia trachomatis [15]": {"tested_on": "Chlamydia trachomatis", "experiment": "Antibacterial activity against Chlamydia trachomatis serovar E assessed as change in MCC at pH 4 to 8 after 120 mins by MCC assay in presence of sucrose- phosphate-glutamate buffer", "type": "functional, organism-based", "how_it_was_run": "as §2"}, "Chlamydia trachomatis [16]": {"tested_on": "Chlamydia trachomatis", "experiment": "Antibacterial activity against Chlamydia trachomatis serovar D after 120 mins by MCC assay in presence of simulated seminal fluid", "type": "functional", "settings": "2 h", "how_it_was_run": "as §1"}, "[17]": {"experiment": "Cytotoxicity against mouse McCoy cells after 48 hrs at =<30 uM by almar blue assay", "type": "cell-based", "how_it_was_run": "as §3"}, "Chlamydia trachomatis [18]": {"tested_on": "Chlamydia trachomatis", "experiment": "Antibacterial activity against Chlamydia trachomatis serovar L2 at 3.13 mM after 120 mins relative to control", "type": "functional", "settings": "serovar L2, 2 h", "how_it_was_run": "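Serovar L2 EBs (5 × 10⁶ IFU/ml in SPG, pH 7.5) mixed 1:1 with ten 2-fold SPG dilutions (final 50 μM top peptide, 25 mM lipid), exposed 5 or 120 min, diluted 1:40, plated on McCoy cells; fixed with methanol after 36–48 h, anti-LPS/FITC stained. Triplicate wells, three fields each, three independent days; percent inhibition versus no-drug control ± SD.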"}, "Chlamydia trachomatis [19]": {"tested_on": "Chlamydia trachomatis", "experiment": "Antibacterial activity against Chlamydia trachomatis serovar E after 120 mins by MCC assay in presence of simulated seminal fluid", "type": "functional", "settings": "2 h", "how_it_was_run": "as §1"}, "Chlamydia trachomatis [20]": {"tested_on": "Chlamydia trachomatis", "experiment": "Antibacterial activity against Chlamydia trachomatis serovar D at 1.88 mM at pH 4 after 5 mins by MCC assay in presence of sucrose- phosphate-glutamate buffer", "type": "functional, organism-based", "settings": "in the assay text read “after 120 mins” for “after 5 mins”", "how_it_was_run": "as §2"}, "Chlamydia trachomatis [21]": {"tested_on": "Chlamydia trachomatis", "experiment": "Antibacterial activity against Chlamydia trachomatis serovar L2 after 120 mins by MCC assay in presence of simulated vaginal fluid", "type": "functional", "settings": "serovar L2, 2 h", "how_it_was_run": "as §1"}, "Chlamydia trachomatis [22]": {"tested_on": "Chlamydia trachomatis", "experiment": "Antibacterial activity against Chlamydia trachomatis serovar E after 120 mins by MCC assay in presence of simulated human serum albumin", "type": "functional", "settings": "2 h", "how_it_was_run": "as §1"}, "Chlamydia trachomatis [23]": {"tested_on": "Chlamydia trachomatis", "experiment": "Antibacterial activity against Chlamydia trachomatis serovar D at 1.88 mM at pH 8 after 5 mins by MCC assay in presence of sucrose- phosphate-glutamate buffer", "type": "functional, organism-based", "settings": "in the assay text read “after 120 mins” for “after 5 mins”", "how_it_was_run": "as §2"}, "Chlamydia trachomatis [24]": {"tested_on": "Chlamydia trachomatis", "experiment": "Antibacterial activity against Chlamydia trachomatis serovar L2 after 5 mins by MCC assay in presence of simulated seminal fluid", "type": "functional", "settings": "serovar L2, 5 min", "how_it_was_run": "as §1"}, "Chlamydia trachomatis [25]": {"tested_on": "Chlamydia trachomatis", "experiment": "Antibacterial activity against Chlamydia trachomatis serovar D after 120 mins by MCC assay in presence of simulated vaginal fluid", "type": "functional", "settings": "2 h", "how_it_was_run": "as §1"}, "Chlamydia trachomatis [26]": {"tested_on": "Chlamydia trachomatis", "experiment": "Antibacterial activity against Chlamydia trachomatis serovar D after 5 mins by MCC assay in presence of simulated vaginal fluid", "type": "functional", "how_it_was_run": "as §1"}, "Chlamydia trachomatis [27]": {"tested_on": "Chlamydia trachomatis", "experiment": "Antibacterial activity against Chlamydia trachomatis serovar L2 after 5 mins by MCC assay in presence of simulated vaginal fluid", "type": "functional", "settings": "serovar L2, 5 min", "how_it_was_run": "as §1"}, "Chlamydia trachomatis [28]": {"tested_on": "Chlamydia trachomatis", "experiment": "Antibacterial activity against Chlamydia trachomatis serovar D assessed as change in MCC at pH 4 to 8 after 120 mins by MCC assay in presence of sucrose- phosphate-glutamate buffer", "type": "functional, organism-based", "how_it_was_run": "as §2"}, "Chlamydia trachomatis [29]": {"tested_on": "Chlamydia trachomatis", "experiment": "Antibacterial activity against Chlamydia trachomatis serovar E after 120 mins by MCC assay in presence of simulated vaginal fluid", "type": "functional", "settings": "2 h", "how_it_was_run": "as §1"}},
  "note": "Activity calls are given as the source filed them.",
  "data": [
    {"smiles": "CCCCCCCCOC[C@H](O)CO", "values": [
      {"measurement": "MCC", "setting": "Chlamydia trachomatis [1]", "value": 30, "unit": "mM"},
      {"measurement": "MCC", "setting": "Chlamydia trachomatis [2]", "value": 7.5, "unit": "mM"},
      {"measurement": "MCC", "setting": "Chlamydia trachomatis [3]", "value": 7.5, "unit": "mM"},
      {"measurement": "Activity", "setting": "Chlamydia trachomatis [4]", "value": "Active"},
      {"measurement": "MCC", "setting": "Chlamydia trachomatis [5]", "value": 30, "unit": "mM"},
      {"measurement": "MCC", "setting": "Chlamydia trachomatis [6]", "value": 30, "unit": "mM"},
      {"measurement": "MCC", "setting": "Chlamydia trachomatis [7]", "value": 30, "unit": "mM"},
      {"measurement": "Activity", "setting": "Chlamydia trachomatis [8]", "value": "Active"},
      {"measurement": "Activity", "setting": "Chlamydia trachomatis [9]", "value": "Active"},
      {"measurement": "inhibition (INH)", "setting": "Chlamydia trachomatis [10]", "value": 100, "unit": "%"},
      {"measurement": "MCC", "setting": "Chlamydia trachomatis [11]", "value": 7.5, "unit": "mM"},
      {"measurement": "MCC", "setting": "Chlamydia trachomatis [12]", "value": 30, "unit": "mM"},
      {"measurement": "MCC", "setting": "Chlamydia trachomatis [13]", "value": 7.5, "unit": "mM"},
      {"measurement": "Activity", "setting": "[14]", "value": "Non-toxic"},
      {"measurement": "Activity", "setting": "Chlamydia trachomatis [15]", "value": "Active"},
      {"measurement": "MCC", "setting": "Chlamydia trachomatis [16]", "value": 7.5, "unit": "mM"},
      {"measurement": "Activity", "setting": "[17]", "value": "Non-toxic"},
      {"measurement": "inhibition at 3130 µM", "setting": "Chlamydia trachomatis [18]", "value": 98.2, "unit": "%"},
      {"measurement": "MCC", "setting": "Chlamydia trachomatis [19]", "value": 7.5, "unit": "mM"},
      {"measurement": "Activity", "setting": "Chlamydia trachomatis [20]", "value": "Active"},
      {"measurement": "MCC", "setting": "Chlamydia trachomatis [21]", "value": 7.5, "unit": "mM"},
      {"measurement": "MCC", "setting": "Chlamydia trachomatis [22]", "value": 7.5, "unit": "mM"},
      {"measurement": "Activity", "setting": "Chlamydia trachomatis [23]", "value": "Active"},
      {"measurement": "MCC", "setting": "Chlamydia trachomatis [24]", "value": 30, "unit": "mM"},
      {"measurement": "MCC", "setting": "Chlamydia trachomatis [25]", "value": 7.5, "unit": "mM"},
      {"measurement": "MCC", "setting": "Chlamydia trachomatis [26]", "value": 7.5, "unit": "mM"},
      {"measurement": "MCC", "setting": "Chlamydia trachomatis [27]", "value": 7.5, "unit": "mM"},
      {"measurement": "Activity", "setting": "Chlamydia trachomatis [28]", "value": "Active"},
      {"measurement": "MCC", "setting": "Chlamydia trachomatis [29]", "value": 7.5, "unit": "mM"}
    ]}
  ]
}
